The text below walks through data of ChEMBL document CHEMBL4425127 (J Med Chem, 2016).

Calls of active or inactive are those of the source. The calls are words filed in the database; no cut-off is given here.

The subject of this experiment is Neuraminidase (Influenza A virus (strain A/Udorn/307/1972 H3N2)), P0DOF9 [E119V,I222L]. In words: Binding affinity to zanamivir/oseltamivir resistant recombinant Influenza A virus (A/Moscow/10/99(H3N2)) Neuraminidase N2 E119V/I222L double mutant expressed in baculovirus infected insect cells at 100 to 1000 nM measured up to 160 sec by surface plasmon resonance analysis. In a few lines:
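NA covalently immobilised on CM5 chip by amine coupling. Analyte passed over at several concentrations in running buffer. BSA served as negative control protein. Constants from a steady-state affinity model; triplicate experiments.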
For orientation: SPR reads the build-up and loss of mass on a sensor chip optically.

As for `COCCOCCOCCOCCOCCOCCOCCOCCOCCOCc1cn(CC(Cn2cc(COCCOCCOCCOCCOCCOCCOCCOCCOCCOC)nn2)(Cn2cc(COCCOCCOCCOCCOCCOCCOCCOCCOCCOC)nn2)Cn2cc(COCCOCCOCCOCCOCCOCCOCCOCCOCCOC)nn2)nn1`, the outcome was inactive.
